ABCG2 block: human ABCG2 inhibition, ABCB1 as counter-screen | IgMXP3 cells, JC-1 efflux, flow cytometry | inhibition, % at 6.6 µM | Q9UNQ0 | 190,000 tested, 0.1% active;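 active = inhibition above 80%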
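test system = two drug-resistant human cell lines, ABCG2 and ABCB1 | amount = 3 million cells/mL final, two lines in 1:1 ratio | reagent = JC-1 transporter substrate | doses = one concentration, 6.6 µM final | incubation = 10 min at 25 °C | signal = flow cytometric JC-1 green MFI at 530 nm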
Tn6 DDE FP: disrupts Tn6 cyclic peptide binding to fibrin D-Dimer-E complex. P02675. Fibrin DD(E) TRITC-Tn6 fluorescence polarization displacement. inhibition, % at 8.3 µM. 370,000 tested, 0.21% active. AID 720509;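 active = inhibition above a per-campaign cutoff: mean of compounds within control limits plus 3 SD, cut at about 15% in these data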
Target sequence (P02675 whole entry, looked up): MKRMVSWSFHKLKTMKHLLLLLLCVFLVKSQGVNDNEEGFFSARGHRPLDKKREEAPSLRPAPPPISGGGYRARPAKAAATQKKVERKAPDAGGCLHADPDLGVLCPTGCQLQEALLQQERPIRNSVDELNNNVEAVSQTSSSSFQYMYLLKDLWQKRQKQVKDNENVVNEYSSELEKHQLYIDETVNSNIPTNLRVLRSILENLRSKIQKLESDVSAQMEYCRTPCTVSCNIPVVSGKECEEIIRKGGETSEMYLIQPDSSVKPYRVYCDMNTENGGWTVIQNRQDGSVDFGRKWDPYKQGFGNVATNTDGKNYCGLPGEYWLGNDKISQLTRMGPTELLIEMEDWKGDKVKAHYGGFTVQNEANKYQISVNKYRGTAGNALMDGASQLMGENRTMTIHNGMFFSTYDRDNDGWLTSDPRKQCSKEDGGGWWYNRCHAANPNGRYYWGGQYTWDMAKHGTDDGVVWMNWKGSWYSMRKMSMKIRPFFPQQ
Ins promoter up: MIN6 insulin promoter up-regulation | MIN6 insulin promoter-GFP reporter, high-content imaging; hits give high values | z-score at 5 µM | 190,000 tested, 0.3% active | AID 1625;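 active = z-score above 3 at 5 µM with at least 500 cells counted in the well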
DDE Tn7 FP inh: DD(E)-Tn7 binding inhibition, primary FP screen; P02675; inhibition, % at 8.3 µM; FP displacement of FITC-Tn7 peptide from fibrin DD(E); 0% = median of compound wells per plate; AID 720508; 370,000 tested, 0.13% active;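 active = inhibition above the mean of compounds falling within the control limits plus 3 SD of them, cut at about 14% in these data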
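Assay system: Human fibrin DD(E) protein | Medium: Tris buffer with calcium and detergent, pH 7.8 | Reagent: 0.1 µM fluorescent Tn7 | Compound dosing: Single point at 8.3 µM | Times: 10 min preincubation, 3 h with tracer, room temperature | Detection: Fluorescence polarization of the labelled Tn7 tracer | Controls: Aha-Tn7 high control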
GRK2 aptamer HTS: blocks RNA aptamer binding to human GRK2; P25098; 330,000 tested, 0.59% active; AID 488847; inhibition of aptamer binding, % at 10 µM; bead flow cytometry, FAM-aptamer displacement from GRK2;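 active = inhibition of aptamer binding above 40%, roughly 3 SD of noise, on plates passing a quality check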;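 note: median bead fluorescence of bound FAM aptamer so fluorescent compounds give negative values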
ABCB1 inh: human ABCB1 inhibition, ABCG2 as counter-screen; P08183; inhibition, % at 6.6 µM; 190,000 tested, 0.067% active; CCRF-Adr cells, JC-1 efflux, flow cytometry; in the data active = inhibition above about 40%;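 note: higher value means more JC-1 retained so stronger ABCB1 efflux block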
GRK2 CP1: human GRK2 inhibition confirmation, cherry pick 1; shares compounds with GRK2 aptamer HTS; bead-bound GRK2, FAM-aptamer displacement, flow cytometry; aptamer displacement, % at 10 µM; 2,000 tested, 4% active; AID 504451;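 active = aptamer displacement above 40%, near three times the noise of non-fluorescent compounds, on plates passing quality checks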;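 note: negative values mostly reflect intrinsic compound fluorescence rather than true enhancement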
Aptamer quench SP: quenches fluorescent RNA aptamer, GRK2 hit artifact; shares compounds with GRK2 aptamer HTS; Carboxyfluorescein RNA aptamer on beads, flow cytometry quenching; hits give low values; fluorescence response (% of DMSO), % at 10 µM; 2,000 tested, under 10 active;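 active = compounds that quench the bead-bound fluorescent RNA probe, cutting fluorescence to under half of the solvent control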;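 note: counterscreen run without GRK2 so only probe quenching by compound is measured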
GRK2 confirm 2: human GRK2 inhibition confirmation, cherry pick 2. shares compounds with GRK2 aptamer HTS. bead-bound GRK2, FAM-aptamer displacement, flow cytometry. inhibition of aptamer binding, % at 10 µM. 360 tested, under 10 active. AID 504782;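 active = inhibition of aptamer binding above 40%, about triple the noise seen with nonglowing compounds, on plates passing quality control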;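 note: negative values mostly come from compounds that fluoresce themselves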
FAM quench SP: quenches fluorescent RNA aptamer, GRK2 hit artifact; shares compounds with GRK2 aptamer HTS; carboxyfluorescein RNA aptamer beads, flow cytometry quenching; hits give low values; fluorescence response vs DMSO, % at 10 µM; 360 tested, under 10 active; AID 588494;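 active = response vs DMSO under 50%, meaning signal dropped by over half, treated as fluorescence quencher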;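 note: labelled aptamer on streptavidin beads without GRK2 as a quench counter-screen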
Hits are given with their value. An excerpt weighted towards active compounds, which were near 0.99% of everything screened.

c1ccc(Cn2ncc3ccccc32)cc1 was read as ABCG2 block inactive, Tn6 DDE FP inactive, Ins promoter up inactive, DDE Tn7 FP inh inactive, GRK2 aptamer HTS inactive, ABCB1 inh inactive, GRK2 CP1 inactive and Aptamer quench SP inactive.
N#CCC[C@@H]1CC[C@]2(CCCN(Cc3ccc(Br)cc3)C2)O1 was read as Tn6 DDE FP inactive and DDE Tn7 FP inh inactive.
For Cc1onc(-c2ccccc2)c1C(=O)NCC1CCCO1 (centres undefined) the results were ABCG2 block inactive, Tn6 DDE FP inactive, Ins promoter up inactive, DDE Tn7 FP inh inactive, GRK2 aptamer HTS 91, ABCB1 inh inactive, GRK2 CP1 inactive and Aptamer quench SP inactive.
`COc1ccc(C(C(=O)NC2CCCC2)N(C(=O)c2snc(-c3ccc(F)cc3)c2N)c2ccc(F)cc2)cc1` (centres undefined) gave ABCG2 block inactive, Tn6 DDE FP inactive, Ins promoter up inactive, DDE Tn7 FP inh inactive, GRK2 aptamer HTS 72, ABCB1 inh inactive, GRK2 CP1 inactive and Aptamer quench SP inactive.
For CCc1nnc(NC(=O)CSc2nnc(-c3ccc(O)cc3)n2C)s1 the results were ABCG2 block inactive, Tn6 DDE FP inactive, Ins promoter up inactive, DDE Tn7 FP inh inactive, GRK2 aptamer HTS inactive, ABCB1 inh inactive, GRK2 CP1 inactive and Aptamer quench SP inactive.
Screening CCN(CCNC(=O)C1CCN(c2nnc(-n3cccc3)s2)CC1)c1ccccc1 returned ABCG2 block inactive, Tn6 DDE FP inactive, Ins promoter up inactive, DDE Tn7 FP inh inactive, GRK2 aptamer HTS inactive, ABCB1 inh inactive, GRK2 CP1 inactive and Aptamer quench SP inactive.
Screening Cc1cccc(-n2ccc(=O)c(C(=O)Nc3ccc(S(=O)(=O)Nc4nccc(C)n4)cc3)n2)c1 returned Tn6 DDE FP inactive, DDE Tn7 FP inh inactive, GRK2 aptamer HTS 94, GRK2 CP1 inactive and Aptamer quench SP inactive.
`CCN(CC)Cc1csc(C(N)=O)c1` gave ABCG2 block inactive, Tn6 DDE FP inactive, Ins promoter up inactive, DDE Tn7 FP inh inactive, GRK2 aptamer HTS inactive, ABCB1 inh inactive, GRK2 CP1 inactive and Aptamer quench SP inactive.
For O=C(NC(Cc1ccccc1)C(=O)O)/C(=C/c1ccc([N+](=O)[O-])cc1)NC(=O)c1ccc(Br)o1 (centres undefined) the results were Tn6 DDE FP inactive, DDE Tn7 FP inh inactive and GRK2 aptamer HTS inactive.
Screening CCOC(=O)c1cnc2c(C#N)c(C)nn2c1-c1ccccc1 returned ABCG2 block inactive, Tn6 DDE FP inactive, Ins promoter up inactive, DDE Tn7 FP inh inactive, GRK2 aptamer HTS inactive and ABCB1 inh inactive.
`CC(=NNc1cc(C)c2ccccc2n1)c1ccccn1` gave Tn6 DDE FP inactive and DDE Tn7 FP inh inactive.
For CCCCn1c(NS(=O)(=O)c2ccc(C)cc2)c(S(=O)(=O)c2ccccc2)c2nc3ccccc3nc21 the results were ABCG2 block inactive, Tn6 DDE FP inactive, Ins promoter up inactive, DDE Tn7 FP inh inactive, GRK2 aptamer HTS inactive, ABCB1 inh inactive, GRK2 CP1 inactive and Aptamer quench SP inactive.
Screening Cc1cc(C)n2nc(SCC(=O)N(CC(C)C)c3c(N)n(CC(C)C)c(=O)[nH]c3=O)nc2n1 returned ABCG2 block inactive, Tn6 DDE FP inactive, Ins promoter up inactive, DDE Tn7 FP inh inactive, GRK2 aptamer HTS inactive and ABCB1 inh inactive.
`Cc1ccccc1NC(=O)CN1C(=O)N/C(=C\c2ccc(N3CCOCC3)c(F)c2)C1=O` gave ABCG2 block inactive, Tn6 DDE FP inactive, Ins promoter up inactive, DDE Tn7 FP inh inactive, GRK2 aptamer HTS inactive, ABCB1 inh inactive, GRK2 CP1 inactive and Aptamer quench SP inactive.
`COc1ccccc1S(=O)(=O)n1cc(Cc2ccccc2)c(N)n1` gave ABCG2 block inactive, Tn6 DDE FP inactive, DDE Tn7 FP inh inactive, GRK2 aptamer HTS 74, ABCB1 inh inactive, GRK2 CP1 inactive and Aptamer quench SP inactive.
CCC(C)NC(=O)CNC(=O)c1nn(-c2ccc(OC)cc2OC)c(=O)c2ccccc12 (centres undefined) was read as Tn6 DDE FP inactive, DDE Tn7 FP inh inactive, GRK2 aptamer HTS inactive, GRK2 CP1 inactive and Aptamer quench SP inactive.
CN1C/C(=C/c2ccsc2)C(=O)/C(=C/c2ccsc2)C1 was read as ABCG2 block inactive, Tn6 DDE FP inactive, Ins promoter up inactive, DDE Tn7 FP inh inactive, GRK2 aptamer HTS 63, ABCB1 inh inactive, GRK2 CP1 inactive and Aptamer quench SP inactive.
COc1ccccc1N1CCN(C(=O)COc2cccc(C)c2C)CC1 was read as ABCG2 block inactive, Tn6 DDE FP inactive, Ins promoter up inactive, DDE Tn7 FP inh inactive, GRK2 aptamer HTS inactive and ABCB1 inh inactive.
`COc1ccc(CN([C@H](CO)CC(C)C)S(=O)(=O)N(Cc2ccccc2)[C@H](CO)CC(C)C)cc1` gave Tn6 DDE FP inactive, DDE Tn7 FP inh inactive and GRK2 aptamer HTS inactive.
Screening CCC(C)NS(=O)(=O)c1ccc2[nH]c(=O)oc2c1 (centres undefined) returned Tn6 DDE FP inactive and DDE Tn7 FP inh inactive.
Screening S=C(Nc1ccccc1)N1CCN(c2ccc(N3CCOCC3)nn2)CC1 returned ABCG2 block inactive, Tn6 DDE FP inactive, Ins promoter up inactive, DDE Tn7 FP inh inactive, GRK2 aptamer HTS inactive, ABCB1 inh inactive, GRK2 CP1 inactive and Aptamer quench SP inactive.
Cc1nc(CN2CCOCC2)cc(=O)[nH]1 was read as ABCG2 block inactive, Tn6 DDE FP inactive, Ins promoter up inactive, DDE Tn7 FP inh inactive, GRK2 aptamer HTS 48, ABCB1 inh inactive, GRK2 CP1 inactive and Aptamer quench SP inactive.
For Cc1cc(N)nc(SCC(=O)N2C(C)CCCC2C)n1 (centres undefined) the results were Tn6 DDE FP inactive, DDE Tn7 FP inh inactive, GRK2 aptamer HTS 50.0, GRK2 CP1 inactive and Aptamer quench SP inactive.
Screening CCCCOc1ccc(Cl)cc1CSc1n[nH]c(C)n1 returned ABCG2 block inactive, Tn6 DDE FP inactive, DDE Tn7 FP inh inactive, GRK2 aptamer HTS inactive and ABCB1 inh inactive.
`O=[N+]([O-])c1cccc2c(S(=O)(=O)N3CCOCC3)cccc12` gave Tn6 DDE FP inactive, DDE Tn7 FP inh inactive, GRK2 aptamer HTS 89, GRK2 CP1 inactive and Aptamer quench SP inactive.
Screening Cc1nn(-c2ccc(F)cc2)c2sc(C(=O)O)cc12 returned ABCG2 block inactive, Tn6 DDE FP inactive, DDE Tn7 FP inh inactive, GRK2 aptamer HTS inactive and ABCB1 inh inactive.
`NNC(=O)c1sc2cc(C(F)(F)F)cnc2c1-c1cccnc1` gave ABCG2 block inactive, Tn6 DDE FP inactive, Ins promoter up inactive, DDE Tn7 FP inh inactive, GRK2 aptamer HTS 41, ABCB1 inh inactive, GRK2 CP1 inactive and Aptamer quench SP inactive.

From PubChem BioAssay
